Assay outcomes: PubChem, several laboratories
Most compounds without a hit are left out; they make up all but 4.7% or so of the library.
Cl transport mod: modulators of human KCC2 chloride dependent transport; Q9H2X9; hit rate 2.2% among 190,000; KCC2 cells, thallium flux FluoZin-2 fluorescence; B-score of Tl+ flux slope (higher = more flux/activation; lower = inhibition) at 10 µM; AID 1456;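 active = thallium flux slope and its plate-corrected score both differing from the plate sample mean at a set confidence after two filtering rounds, in either direction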;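 note: slope of fluorescence scaled to starting intensity during 10 to 20 s after thallium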
RGS4 pot: potentiators or activators of RGS4 | HEK293 M3R/inducible RGS4, carbachol calcium flux Fluo4; hits give low values | B-score at 10 µM | hit rate 0.92% among 310,000 | AID 463111;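 active = B-score of the integrated calcium signal more than 4 SD below the library mean, with starting fluorescence not abnormally high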;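 note: negative B-score means reduced calcium response which marks RGS4 activation or potentiation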
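test system = HEK293 cells with stable M3R and inducible RGS4 | schedule = recording 10 s baseline at 1 Hz, 100 s post-agonist | technique = Fluo4-AM (2 µM) calcium-flux fluorescence, kinetic read | measure = Agonist-evoked peak-minus-minimum fluorescence over baseline, integrated ratio, B score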
MrgX1 antagonist: blocks BAM8-22 activation of human MrgX1 receptor. AID 588676. MRGX1-HEK293 calcium flux, Fluo-4, BAM8-22 antagonism; hits give low values. hit rate 1.3% among 310,000. B-score at 10 µM. Q96LB2;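 active = calcium-response B-score plate-corrected more than 3 library SD below zero, starting fluorescence within 5 deviations, no agonist response on first addition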;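 note: peak minus trough fluorescence over baseline after final BAM8-22 challenge near maximal dose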
Target sequence (Q96LB2 whole entry, looked up): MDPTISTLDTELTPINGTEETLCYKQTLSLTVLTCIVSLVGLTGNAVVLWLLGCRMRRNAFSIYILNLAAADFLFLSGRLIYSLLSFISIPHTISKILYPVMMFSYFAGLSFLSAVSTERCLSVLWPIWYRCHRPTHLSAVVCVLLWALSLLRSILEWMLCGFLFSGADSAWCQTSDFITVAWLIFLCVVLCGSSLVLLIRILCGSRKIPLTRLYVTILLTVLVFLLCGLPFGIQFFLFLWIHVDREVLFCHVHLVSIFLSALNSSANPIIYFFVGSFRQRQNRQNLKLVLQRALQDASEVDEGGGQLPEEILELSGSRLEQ
MrgX1 ag: human MrgX1 receptor agonism, primary screen. MrgX1-HEK293 cells, Fluo-4 calcium fluorescence, agonist mode; hits give high values. B-score at 10 µM. hit rate 0.44% among 310,000. AID 588627;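 active = calcium response B-score plate-corrected fluorescence ratio at least 3 library SD, with starting fluorescence B-score inside 5 SD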
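Test system: HEK293 cells stably expressing human MrgX1 receptor; Input: fifteen thousand cells per well; Dosing: compound delivered in addition one of three; Schedule: overnight seeding, then 1 h dark dye loading; Technique: Fluo-4 NW calcium fluorescence; Measure: B-scored fluorescence response ratio; Controls: positive and negative controls per plate.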
MrgX1 allo act: human MrgX1 positive allosteric modulation, primary screen | Q96LB2 | MrgX1-HEK293, Fluo-4 calcium flux, FDSS; hits give high values | B-score at 10 µM | hit rate 0.63% among 310,000 | AID 588675;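 active = plate-corrected calcium response at least 3 library SD above typical, normal starting fluorescence, not activating the receptor alone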;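 note: compound read alongside a low EC10 to EC30 dose of BAM8-22 agonist; peak minus trough fluorescence over baseline measured at the second addition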
RGS4 block: inhibitors of human RGS4 | HEK293 M3R/RGS4 inducible, Fluo-4 calcium flux; hits give high values; triggered by carbachol at its EC20 | B-score at 10 µM | hit rate 0.45% among 310,000 | AID 463165;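 active = B-score, a plate-corrected calcium signal, over three deviations above library mean, with baseline fluorescence within five deviations of library mean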;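 note: RGS4 expression induced by doxycycline in cells with stable M3 receptor; B-score is computed from the integrated fluorescence ratio over baseline after carbachol; higher B-score means a larger calcium signal and so more RGS4 inhibition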
Target sequence (P49798 whole entry, looked up): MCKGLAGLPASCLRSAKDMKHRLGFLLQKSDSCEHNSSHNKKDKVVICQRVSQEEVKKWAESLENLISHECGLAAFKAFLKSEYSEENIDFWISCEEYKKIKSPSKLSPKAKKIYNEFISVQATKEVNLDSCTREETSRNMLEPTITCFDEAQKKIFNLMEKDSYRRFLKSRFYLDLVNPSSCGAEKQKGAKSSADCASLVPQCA
Hits are given with their value; . = inactive; / = no result shown.

SMILES	Cl transport mod	RGS4 pot	MrgX1 antagonist	MrgX1 ag	MrgX1 allo act	RGS4 block
O=C(Cn1cnc2c(cnn2-c2ccc(F)cc2)c1=O)N1CCN(c2ccccc2F)CC1	.	.	.	.	.	.
Cc1nnc(NC(=O)CSc2nccn2Cc2ccc(F)cc2)s1	/	.	.	.	.	.
O=C(CC(=O)c1ccccc1O)c1ccc(F)cc1	24	.	.	.	.	.
COc1ccc(CN(CCC#N)C(=S)NC(=O)c2ccccc2)cc1	17.2	.	.	.	.	.
CCOc1ccc(S(=O)(=O)NC(Cc2cnc[nH]2)C(=O)O)cc1 (centres undefined)	.	.	-4.9	.	.	.
O=C(NCc1ccc(F)cc1)c1ccncc1	/	.	.	.	.	.
Cc1cc(=O)[nH]c(SCc2nnnn2-c2ccc(Cl)cc2)n1	.	.	.	.	.	.
CC1CC(N(C(=O)c2ccco2)c2ccccc2)c2ccccc2N1 (centres undefined)	.	.	.	.	6.51	.
COC(=O)CSc1c(-c2ccccc2)c2cc(Cl)ccc2[nH]c1=O	.	.	.	.	.	.
COc1ccccc1CCC(=O)N(C)CC(=O)Nc1ccc(Cl)c(C(F)(F)F)c1	/	.	.	.	.	.
O=C(CC(=O)c1ccccc1)Nc1cc([N+](=O)[O-])ccc1Cl	/	.	.	.	.	.
C=CCc1ccccc1OCC(=O)NNC(=S)NCc1ccccc1	/	-6.97	.	.	.	.
COC(=O)c1cccc(C23CC4(C2)[C@H](CN(Cc2cccnc2)[C@@H]4c2ccccc2)C3c2ccc(Cl)nc2)c1 (some centres undefined)	.	.	.	.	.	.
COc1ccc(OC)c(C2C3CN(C(C)C)CC=C3C(C#N)=C(N)C2(C#N)C#N)c1 (centres undefined)	/	.	.	27.1	.	.
O=C(Nc1ccc(Br)c(C(F)(F)F)c1)c1ccc(C(F)(F)F)cc1	.	.	-7.23	.	.	.
C=CCSc1nnc(-c2sc(-c3ccccc3)nc2C)n1C	/	.	.	.	.	.
CN(C)C(CNC(=O)c1ccc(NC(=O)c2cccs2)cc1)c1ccccc1 (centres undefined)	/	.	.	.	.	.
CCN(CC)CCn1c(=S)[nH]c2cc(Cl)ccc2c1=O	25.5	.	.	.	.	.
C/C(=C/CCC(C)[C@H]1CC[C@@]2(C)C3=C(CC[C@]12C)[C@@]1(C)CCC(=O)C(C)(C)[C@@H]1CC3)C(=O)O (some centres undefined)	.	-12	.	.	.	.
O=C(CN(C(=O)c1csnn1)c1ccccc1C(F)(F)F)NCc1ccccc1	/	.	.	.	.	.
Cc1[nH]c2ccc(C(=O)NCCCN(C)C3CCCCC3)cc2c1C	/	.	.	.	.	.
Cc1ccc(-n2ncc3c(=O)n(CC(=O)N4CCCc5ccccc54)cnc32)cc1C	-3.4	.	/	/	/	.
COc1cc(CCC(=O)Nc2nnc(-c3cccnc3)s2)cc(OC)c1OC	.	.	.	.	.	.
N#Cc1nc(-c2cccs2)oc1NCc1ccc(Cl)cc1	.	.	.	.	.	.
O=S(=O)(NCc1cccs1)c1ccccc1Cl	/	.	.	.	.	.
SMILES	Cl transport mod	RGS4 pot	MrgX1 antagonist	MrgX1 ag	MrgX1 allo act	RGS4 block
Cc1ccc(N2CC(C(=O)OCc3ccccc3)CC2=O)cc1 (centres undefined)	-4.3	.	.	.	.	.
CCN1C(=O)/C(=C\N2CCCCCC2)SC1=S	.	-8.3	.	.	.	.
CCN(C(=O)COC(=O)CN(C)S(=O)(=O)c1ccc(NC(C)=O)cc1)C1CCS(=O)(=O)C1 (centres undefined)	/	.	.	.	.	.
COc1ccc2nc(NC(=O)c3ccc([N+](=O)[O-])o3)sc2c1	/	.	.	.	12	.
CCCCCc1ccc(C(=O)CCCC)c(=S)[nH]1	119	.	.	.	.	.
CC(C)CNC(=O)CSc1n[nH]c(=O)n1CCc1ccccc1	/	.	.	.	.	.
Cc1cc2oc(=O)cc(CN(C)Cc3ccccc3F)c2cc1Cl	/	-7.03	.	.	.	.
COc1cc(/C=C2\CCC/C(=C\c3ccc(O)c(OC)c3)C2=O)ccc1O	/	-9.86	-5.74	.	.	.
O=C(NCCc1c[nH]c2ccccc12)c1ccc(F)cc1F	/	.	.	.	.	.
Cc1nn(-c2ccccc2)c2c1C(c1ccc([N+](=O)[O-])cc1)N1C(=N2)C(=O)Nc2ccccc21 (centres undefined)	.	-9	.	.	.	.
CCOc1cccc2c1OC(c1cc(OC)c(OC)c(OC)c1)N1N=C(c3ccc(C)o3)CC21 (centres undefined)	.	.	-5.8	.	.	.
O=C(Nc1ccccc1)Nc1ccccc1NS(=O)(=O)c1cccs1	.	.	.	.	.	.
O=C(/C=C/c1ccco1)OCC1CCCN2CCCCC12 (centres undefined)	.	-6.96	.	.	.	.
CC(=O)Nc1cc2nc(C)n(Cc3ccccc3[N+](=O)[O-])c2nc1C	/	.	.	.	.	.
CCOC(=O)c1ccc(N=Nc2c(C)[nH]n(-c3ccccc3)c2=O)cc1	/	.	.	.	.	.
C#CCOCCOCCOCCNc1nc(N2CCN(C(=O)CCCCCCCCCCNC(=O)[C@H](CCCCN)n3cc(CCO)nn3)CC2)nc(N2CCN(C(=O)CCCCCCCCCCNC(=O)[C@H](CCCCN)n3cc(C[C@@H](C)CC)nn3)CC2)n1	/	/	.	82.6	.	/
CCCN(CCC)CCNC(=O)c1cc2c(-c3ccc(Cl)cc3)nn(C)c2s1	/	-7.16	.	.	.	.
Cc1ccc(C)c2[nH]c(=O)c(C(c3nnnn3C3CCCC3)N3CCOCC3)cc12 (centres undefined)	.	.	.	.	.	.
CCCc1nnc(NC(=O)C2CC(=O)N(C3CCCC3)C2)s1 (centres undefined)	/	.	.	.	.	.
Cc1ccccc1C(=O)NC1CC2CCCC(C1)N2C(=O)Nc1ccccc1 (centres undefined)	/	.	.	.	.	.
CSc1ccc(/C=C2\C(=N)N3N=C(CC(=O)N4CCCCC4)SC3=NC2=O)cc1	/	.	.	38	.	.
CCc1cccc(C)c1Nc1nc2ccccc2n2cnnc12	/	.	.	.	.	.
c1ccc(-c2c(-c3ccccc3)n(Cc3ccco3)c3ncnc(NCCCn4ccnc4)c23)cc1	/	-8.5	.	.	.	.
Cc1ccc(-c2nnc(CSc3nc(C(C)C)nc4sc(C)c(C)c34)o2)cc1	9.1	.	.	.	.	.
CC(C)c1ccc(-n2c(-c3ccccc3)c[n+]3c2CCc2ccccc2-3)cc1	.	.	/	/	/	.
COc1cccc(C2=CC(c3ccccc3)n3ncnc3N2)c1 (centres undefined)	.	.	.	.	15	.
CCOC(=O)C1CCN(S(=O)(=O)c2cn(C)c(=O)n(C)c2=O)CC1	.	.	.	.	.	.
Cc1ccc(C(=O)c2cc([N+](=O)[O-])ccc2N2CCCCC2)cc1C	.	-7.59	.	.	.	.
COC(=O)C1CCN(CC(=O)Nc2cc(Cl)ccc2OC)CC1	.	.	.	.	20.9	.
CN1CCN(C(c2ccc(Cl)cc2)c2cc(Cl)c3cccnc3c2O)CC1 (centres undefined)	/	.	.	.	.	.
